Source: PMC10884431 (Heliyon, 2024)

Assays:
macrophages = assay: Nitric oxide; assay type: cell-based; settings: positive control at 5 μM
Method in brief: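 NO production measured by absorbance at 540 nm on a microplate reader. The assay was run in triplicate and repeated in three independent experiments.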

[1] = biological target: SARS-CoV-2 main protease (M^pro) (Severe acute respiratory syndrome coronavirus 2, UniProt P0DTD1); assay: M^pro inhibition assay; assay type: biochemical; settings: read-out: SARS-CoV-2 M^pro inhibition percentage, reference at 1 μM
[2] = biological target: HIV-1 reverse transcriptase (Human immunodeficiency virus type 1 group M subtype B, UniProt P03366); assay: HIV-1 reverse transcriptase inhibition assay; assay type: biochemical; settings: positive control at 1 μM
Method in brief: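 Test compound in DMSO is added, then reverse transcriptase (25 nM solution), and the mix is held 30 min at room temperature. The reaction is stopped with EDTA, PicoGreen is added and endpoint fluorescence is read at 485/535 nm. % inhibition is taken against a DMSO control, minus an EDTA-pretreated blank. Nevirapine is the reference.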

alpha-glucosidase = settings: from the lichen Parmotrema dilatatum; cited from earlier work

SMILES: Cc1ccc(S(=O)(=O)/C=C/C#N)cc1 [Bay 11–7082]
- % NO inhibition ±SD (macrophages): 72.5 ± 3.9%
- % Cell viability ±SD (macrophages; NO assay): 82.7 ± 5.3%

SMILES: Cc1cccc(C)c1OCC(=O)N[C@@H](Cc1ccccc1)[C@@H](O)C[C@H](Cc1ccccc1)NC(=O)[C@H](C(C)C)N1CCCNC1=O [Lopinavir]
- inhibition at 1 µM [1]: 47.7 ± 1.7%

SMILES: Cc1ccnc2c1NC(=O)c1cccnc1N2C1CC1 [Nevirapine]
- HIV-1 reverse transcriptase inhibition percentage [2]: 38.3 ± 2.5%

SMILES: COC(=O)c1c(C)c(Cc2c(O)c(Oc3c(C=O)c(O)cc(C)c3C(=O)OC)c3c(c2O)C(=O)O[C@@H]3O)c(O)c(C=O)c1O [parmetherines A]
- Alpha-glucosidase inhibition (in words) (alpha-glucosidase): strong

SMILES: COC(=O)c1c(C)c(Cc2c(O)c(Oc3c(C=O)c(O)cc(C)c3C(=O)OC)c3c(c2O)C(=O)O[C@@H]3OC)c(O)c(C=O)c1O [parmetherines B]
- Alpha-glucosidase inhibition (in words) (alpha-glucosidase): strong
